The full list was thinned out, with hits kept by preference.
S1P4 agonist = S1P4 receptor agonists, primary screen, cell-based | AID 1509, 2009 | S1P4-expressing cell line, agonist reporter assay | 0.35% of 220,000 active | activation, % at 4.98 µM; in the data active = activation above about 11%
Target sequence (O95977 whole entry, looked up): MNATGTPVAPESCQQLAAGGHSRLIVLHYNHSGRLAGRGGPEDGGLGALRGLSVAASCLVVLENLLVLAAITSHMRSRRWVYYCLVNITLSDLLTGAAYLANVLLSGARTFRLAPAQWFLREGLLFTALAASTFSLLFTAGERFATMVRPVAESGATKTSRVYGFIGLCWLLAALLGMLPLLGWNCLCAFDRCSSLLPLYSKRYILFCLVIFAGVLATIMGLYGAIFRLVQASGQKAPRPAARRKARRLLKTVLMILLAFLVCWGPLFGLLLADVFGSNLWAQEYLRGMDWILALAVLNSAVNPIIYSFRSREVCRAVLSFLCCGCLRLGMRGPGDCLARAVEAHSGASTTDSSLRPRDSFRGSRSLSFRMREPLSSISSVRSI
S1P3 antag = S1P3 receptor antagonists, primary screen, cell-based; Sphingosine 1-phosphate receptor 3 (Homo sapiens), Q99500; CHO S1P3 NFAT-BLA reporter, FRET fluorescence, antagonist mode; inhibition, % at 4.98 µM; 0.27% of 170,000 active; AID 485, 2006;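 active = inhibition above the plate cutoff, the mean inhibition of test wells on that plate plus 3 SD, cut at about 28% in these data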;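 also: cells challenged with S1P at its EC80 of 0.8 µM; blue over green emission ratio from cleaved BLA substrate after 4 h stimulation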
MDM2 E3 inh = MDM2-luciferase reporter signal enhancers, primary screen, MDM2 E3 ligase inhibitor project, cell-based, luminescence, 1536-well; cell-based MDM2 ubiquitination luciferase reporter, 2 h; 0 = plate control, 100 = twice control, blank-subtracted; signal enhancement, % at 5 µM; 0.11% of 210,000 active; AID 1230, 2008;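 active = signal enhancement of 30% or more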;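 also: luminescence tracks abundance of the self-degrading MDM2-luciferase fusion protein; higher signal means inhibition of MDM2 E3 ligase activity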
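Material: Stable MDM2–luciferase fusion reporter cells | Amount: 2000 cells seeded into each well | Dosing: One concentration, 5 µM, with 0.2% DMSO | Incubation: 4 h cell settling then 2 h compound exposure, 37 °C | Measured by: Luciferase luminescence | Read-out basis: % enhancement relative to plate controls after blank subtraction | Benchmarks: Control and blank well means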
S1P4 antag = S1P4 receptor antagonists, primary screen, cell-based; Sphingosine 1-phosphate receptor 4 (Homo sapiens), O95977; S1P4-expressing cells, antagonist mode, reporter read-out; inhibition, % at 4.98 µM; 0.26% of 220,000 active; in the data active = inhibition above about 29%
Lmaj promast = Leishmania major promastigote growth inhibition, primary screen; Leishmania major promastigotes, resazurin fluorescence viability; inhibition, % at 10 µM; 9% of 200,000 active; in the data active = inhibition above about 50%;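 also: promastigotes grown with compound for 44 hours at 28 °C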
Of the large screens only hits and unclear results are named; the others gave an inactive call.

COCCn1nnnc1C(c1ccc(O)c(OC)c1)N1CCc2ccccc2C1 (stereo unspecified)	none
O=S1(=O)CC=C(CSC(=S)NC2CCS(=O)(=O)C2)C1 (stereo unspecified)	Lmaj promast 75.7 (no result: MDM2 E3 inh)
COc1ccc(NC(=O)c2ccc(CNc3c(N4CCCC4)c(=O)c3=O)cc2)cc1Cl	none (no result: Lmaj promast)
O=C(COc1ccc(Cl)cc1Cl)NN1C(=O)C2C3C=CC(C3)C2C1=O (stereo unspecified)	none (no result: Lmaj promast)
CC#C[C@]1(O)CC[C@H]2[C@@H]3CCC4=CC(=O)CCC4=C3[C@@H](c3ccc(N(C)C)cc3)C[C@@]21C	none (no result: MDM2 E3 inh)
CC1CCN(c2ccc(C(=O)NCc3ccco3)cc2[N+](=O)[O-])CC1	Lmaj promast 50
C=CCOC(=O)C1=C(C)NC(=S)NC1c1cccs1 (stereo unspecified)	none
COc1ccc([C@@H]2C=C(C(=O)O)O[C@H](OCCCCO)C2)cc1	none (no result: S1P4 agonist, S1P3 antag, S1P4 antag, Lmaj promast)
CC(=O)NC1=C(C#N)C(c2ccccc2)c2c(ccc3ccccc23)O1 (stereo unspecified)	none (no result: S1P3 antag)
Cc1ccc(-c2nc(CSCC(=O)NCCCN3CCOCC3)c(C)o2)cc1	Lmaj promast 53.1
O=C(Nc1ccc(NC(=O)C2CCCCC2)nc1)c1cccs1	Lmaj promast 98.6
CC(C)(C)OC(=O)N/N=C\C=C\c1ccc2c(c1)OCO2	none
COC(=O)CNC(c1ccccc1)c1cc(Br)ccc1NC(=O)CCN1CCOCC1 (stereo unspecified)	Lmaj promast 100
Cc1ccc(-c2ccc(C3C(C#N)=C(N)Oc4n[nH]c(C)c43)o2)cc1 (stereo unspecified)	Lmaj promast 101 (no result: S1P3 antag)
COc1ccc(CN2CCOCC2)cc1Br	none
Cc1ccc(S(=O)(=O)N(C)c2c(C)ccc(S(N)(=O)=O)c2C)cc1	none
CCOC(=O)c1ccc(NC(=O)CSc2nc3cccnc3n2C)cc1	none (no result: S1P3 antag)
CCN(CC)C(=O)Cn1cc(SCC(=O)NCc2ccco2)c2ccccc21	none
CC[n+]1ccc(/C=C/c2ccc(N(C)C)cc2)c2ccccc21	Lmaj promast 100
Cc1ccc(N(C(=O)c2csnn2)C(C(=O)NC(C)(C)C)c2cccnc2)cc1 (stereo unspecified)	none
COc1ccc(NS(=O)(=O)c2cccc(NC(=O)CCC(=O)c3ccc(Cl)cc3)c2)cc1	Lmaj promast 80
COc1ccc(Cn2c(C)nc3c(c2=O)c2nc4ccccc4nc2n3Cc2ccco2)cc1	none (no result: S1P4 agonist, MDM2 E3 inh, S1P4 antag, Lmaj promast)
COc1ccc(/C=C/C2=Nc3ccccc3NC(C)(C)C2)cc1OC	none (no result: Lmaj promast)
COc1cccc(C(c2nnnn2Cc2ccccc2)N2CCN(C(=O)c3ccco3)CC2)c1OC (stereo unspecified)	Lmaj promast 79
O=C(Nc1cccc(NC(=O)c2ccco2)c1)c1ccc2c(c1)OCCO2	Lmaj promast 51.3
Cc1cc(NC(=O)c2cccc(S(=O)(=O)N3CCCCCC3)c2)n(-c2ccccn2)n1	none
Cc1c(C(=O)Oc2cccc3cccnc23)cccc1[N+](=O)[O-]	Lmaj promast 98
COc1ccc(OC)c(C(c2nnnn2C2CCCC2)N2CCN(c3ccccc3F)CC2)c1 (stereo unspecified)	Lmaj promast 99
O=[N+]([O-])c1ccccc1S(=O)(=O)Oc1ccccc1/C=N/n1cnnc1	Lmaj promast 72
CC(=O)NC/C(C)=N\Nc1ccc([N+](=O)[O-])cc1	Lmaj promast 63
CCc1ccc(N2C(=O)CC(N(CC3CCCO3)C(=O)/C=C/C(=O)O)C2=O)cc1 (stereo unspecified)	none
Cc1nc(CCNC(=O)c2cc(COc3ccc(F)cc3Cl)on2)sc1C	none (no result: Lmaj promast)
CCOC(=O)c1sc(Nc2nc3c(F)cccc3s2)cc1C	Lmaj promast 78
O=C(COC(=O)c1cccc(S(=O)(=O)N2CCCC2)c1)NCc1ccccc1	none
CC(C)(C)C1CCC(=NNc2ccc(S(N)(=O)=O)cc2[N+](=O)[O-])CC1 (stereo unspecified)	Lmaj promast 85
COCCn1c(-c2ccco2)csc1=Nc1cccnc1	none (no result: S1P3 antag)
CCC(CC)c1nnc(NC(=O)CCNC(=O)c2ccccc2Cl)s1	none
CCOc1ccc(NC(=O)CC2C(=O)N(C)C(=S)N2CCCc2ccccc2)cc1 (stereo unspecified)	Lmaj promast 78
Cc1ccc(NC(=O)c2c3c(nc4ccccc24)CCC3)cc1S(=O)(=O)N(C)C	none
Cc1[nH]nc2c1C(c1ccc(-c3ccc(Cl)cc3)o1)C(C#N)=C(N)O2 (stereo unspecified)	Lmaj promast 100
CC(=O)Nc1cccc(C(=O)/C=C/c2ccc(/C=C/C(=O)c3cccc(NC(C)=O)c3)cc2)c1	Lmaj promast 80
COc1ccc(NC(=O)Nc2ccc(Cc3ccncc3)cc2)cc1OC	Lmaj promast 96.5 (no result: S1P3 antag)
CNc1ccc(Br)cc(C(=O)/C=C/c2ccc(OC)cc2)c1=O	none
COc1ccc(CN2CCNC(=O)C2CC(=O)N2CCCO2)c(OC)c1 (stereo unspecified)	none
Cc1ccc(-n2c(N)c(C(=O)Nc3c(C)n(C)n(-c4ccccc4)c3=O)c3nc4ccccc4nc32)cc1C	Lmaj promast 79.0
Cc1nn(-c2ccccc2)c(N2CCCC2)c1/C=N/O	Lmaj promast 72 (no result: S1P3 antag)
CCN(CC)S(=O)(=O)c1ccc(C(=O)OCn2c(SC)nnc(C)c2=O)cc1	none
COc1ccc(CN2CCN(CCCCOc3ccc(Cl)cc3)CC2)c(OC)c1OC	none
Nc1c(C(=O)OCC2CCCO2)c2nc3ccccc3nc2n1-c1ccc2c(c1)OCCO2 (stereo unspecified)	Lmaj promast 54.1
CC(C)CC(=O)NC(Nc1ccccc1F)C(Cl)(Cl)Cl (stereo unspecified)	Lmaj promast 63 (no result: S1P3 antag)
C[n+]1c2n(c3ccccc31)N=C(c1cc(C(C)(C)C)c(O)c(C(C)(C)C)c1)CS2	Lmaj promast 100
COc1cc(NC(=O)c2ccccc2Cl)ccc1NC(=O)c1cccs1	none
CC(C)Cc1cc(CN2CCC(CO)(Cc3cccc(C(F)(F)F)c3)CC2)[nH]n1	Lmaj promast 85
COc1cccc(C(=O)N(Cc2ccc(N(C)C)cc2)C2CCS(=O)(=O)C2)c1 (stereo unspecified)	none
CCC1(C)CC(CCNS(=O)(=O)c2ccc(C)cc2)(c2ccc(C)cc2)CCO1 (stereo unspecified)	Lmaj promast 52 (no result: S1P3 antag)
Cc1nn(Cc2ccccc2)c(C)c1NC(=O)c1ccc([N+](=O)[O-])cc1[N+](=O)[O-]	Lmaj promast 63
CC(C)(C)n1nnnc1C(c1ccc(Cl)cc1)N(Cc1cccnc1)Cc1ccco1 (stereo unspecified)	Lmaj promast 100 (no result: S1P3 antag)
COC(=O)c1ccc(NC(=O)Cc2ccc(F)cc2)cc1	Lmaj promast 68
O=C(CCN1CCc2ccccc2C1)Nc1ccccc1F	none
CCOC(=O)c1c(C)n(C)c2ccc(OCC(O)CN3CCN(C)CC3)cc12 (stereo unspecified)	Lmaj promast 76
O=C(COC(=O)/C(=C/c1cccs1)c1cccs1)NC(c1ccccc1)c1ccccc1	Lmaj promast 97
Cc1ccc(C)c(S(=O)(=O)N2CCN(C(C(=O)Nc3ccc(F)cc3)c3ccccc3)CC2)c1 (stereo unspecified)	Lmaj promast 56
Cc1ccc(OCc2cn3cccnc3n2)cc1	none
COc1ccc(-c2ncn(CCC#N)c2[N+](=O)[O-])cc1	none
